According to ChEMBL document CHEMBL5325402, “Exploration of novel hexahydropyrrolo[1,2-e]imidazol-1-one derivatives as antiviral agents against ZIKV and USUV” (Eur J Med Chem, 2023):
Converted amounts (≈) assume the structure as drawn. The source made the active and inactive calls. The rule behind the calls is not given here.

How the values were obtained:
[1] = Solubility in i-propanol at 25 degreeC; format: physicochemical
[2] = tested on: Usutu virus; assay: Antiviral activity against USUV 3345 isolate Arb276 infected in human A549 cells assessed as reduction in viral replication pretreated with virus for 1 hr followed by infection of cells with compound treated-virus for 20 hrs by focus reduction assay; format: functional, organism-based; settings: Usutu virus, 3345, A549; for EC90: time 21 hrs
Method in brief: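 Dose-response: serial dilutions (100 to 0.13 μM) preincubated 1 h at 37 °C with virus (MOI 0.02), then added to cells for 20 h (USUV) or 30 h (ZIKV) in 2% FBS DMEM. Cells per well: Vero 1.2 × 10^4, A549 1.3 × 10^4, Huh7 1.6 × 10^4. Foci immunostained and counted. EC50/EC90 fitted by variable-slope sigmoidal curve, mean of three independent experiments.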

[3] = tested on: Usutu virus; assay: Antiviral activity against USUV 3345 isolate Arb276 infected in African green monkey Vero cells assessed as reduction in viral replication pretreated with virus for 1 hr followed by infection of cells with compound treated-virus for 20 hrs by focus reduction assay; format: functional, organism-based; settings: Usutu virus, 3345, Vero; for EC90: time 21 hrs
[4] = Selectivity ratio of EC50 for antiviral activity against ZIKV MR766 infected in African green monkey Vero cells pretreated with cells 24 hrs prior to viral infection to EC50 for antiviral activity against ZIKV MR766 infected in African green monkey Vero cells treated immediately after viral infection for 30 hrs; format: functional, Zika virus
Method in brief: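 Time of addition: serial dilutions (100 to 0.13 μM) put on cells either 24 h before infection or after infection for 30 h (ZIKV). Infected cells fixed in acetone-methanol and immunostained. EC50 computed for each treatment condition by sigmoidal fit; the ratio compares the two EC50s.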

[5] = tested on: Zika virus; assay: Antiviral activity against ZIKV MR766 infected in African green monkey Vero cells assessed as viral growth inhibition at 0.13 to 100 uM treated immediately after viral infection for 30 hrs by time of addition assay; format: functional, organism-based; settings: dose 0.13-100 µM
Method in brief: (§1)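 Time-of-addition assay in Vero. Serial dilutions (100 to 0.13 μM) were added to cells 24 h or 2 h before infection, during the 2 h infection, or post-infection for 24 h (USUV) or 30 h (ZIKV). Cells were fixed in cold acetone-methanol (50:50) and infected cells detected by indirect immunostaining. EC50/EC90 came from variable-slope sigmoidal fits; mean of three independent experiments.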

[6] = tested on: Usutu virus; assay: Antiviral activity against USUV 3345 isolate Arb276 infected in African green monkey Vero cells assessed as viral growth inhibition at 0.13 to 100 uM pretreated with cells 24 hrs prior to viral infection by time of addition assay; format: functional, organism-based; settings: dose 0.13-100 µM; method in brief: as §1
[7] = tested on: Zika virus; assay: Antiviral activity against ZIKV MR766 infected in African green monkey Vero cells assessed as reduction in plaque formation pretreated with virus for 1 hr followed by infection of cells with compound treated-virus for 2 hrs and further treatment of compound for 72 hrs by crystal violet staining based assay; format: functional, organism-based; settings: time 75.0 hrs
Method in brief: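 Plaque reduction assay. Vero cells were seeded 6 × 10^4/well. ZIKV (MOI 0.005) was preincubated with serial compound dilutions for 1 h at 37 °C, then adsorbed on cells for 2 h. After two washes, cells were overlaid with 1.2% methylcellulose in DMEM for 72 h, then fixed and stained with 0.1% crystal violet for 30 min. Plaques counted; EC50/EC90 from variable-slope sigmoidal fits.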

[8] = tested on: Zika virus; assay: Antiviral activity against ZIKV MR766 infected in African green monkey Vero cells assessed as viral growth inhibition at 0.13 to 100 uM treated immediately after viral infection for 2 hrs by time of addition assay; format: functional, organism-based; settings: dose 0.13-100 µM, in the assay text read “during viral infection” for “immediately after viral infection”; method in brief: as §1
[9] = tested on: Zika virus; assay: Antiviral activity against ZIKV MR766 infected in African green monkey Vero cells assessed as viral growth inhibition at 11 to 100 uM pretreated with virus for 1 hr followed by infection of cells with compound treated-virus for 30 hrs by focus reduction assay relative to control; format: functional; settings: dose 11-100 µM, time 31 hrs
Method in brief: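 Virus (MOI 0.02) preincubated with compound 1 h at 37 °C, then mixture put on Vero cells (1.2 × 10^4/well, seeded the day before) in DMEM with 2% FBS for 30 h (ZIKV) or 20 h (USUV) at 37 °C. Fixed in cold acetone-methanol, foci immunostained with anti-flavivirus E 4G2 antibody and counted. % infection is relative to DMSO-treated wells. Screen used 100, 33 and 11 μM.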

| Compound | solubility [1] | EC50 [2] | EC90 [2] | EC50 [3] | EC90 [3] | Ratio EC50 [4] | Activity [5] | Activity [6] | Activity [7] | Activity [8] | inhibition (INH) [9] |
| --- | --- | --- | --- | --- | --- | --- | --- | --- | --- | --- | --- |
| O=C1C[C@H](c2ccc([C@H]3N(c4ccc([N+](=O)[O-])cc4)C(=O)[C@@H]4CCCN43)cc2)O[C@@H]1CO | 8570 µg/mL (≈ 19.6 mM) | 6.82 µM | 15.2 µM | 2.76 µM | 4.34 µM | 5 | Active | Active | Active | inactive | 100% |
| O=C1[C@@H]2CCCN2[C@@H](c2ccc([C@H]3C[C@@H](O)[C@@H](CO)O3)cc2)N1c1ccc([N+](=O)[O-])cc1 | 7320 µg/mL (≈ 16.7 mM) | 6.42 µM | 12 µM | 2.53 µM | 3.89 µM | 5 | Active | Active | Active | inactive | 100% |
